Values after ≈ are worked out from the molar mass of the structure shown. Active and inactive are the calls of the source. The rule behind the calls is not given here.
Key:
Trichoderma koningii [1] = assay: Antifungal activity against Trichoderma koningii assessed as radial growth at 7% after 72 hrs by poison food technique of Flack relative to control; assay type: functional
How it was run: (§1)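 Acetone stock added to molten sterilized PDA to final 0.5–7%, plated in 90 mm dishes with compound-free plates as control. Each plate was inoculated with a 9 mm disc from a 4-day-old culture, incubated at 25 ± 1 °C, and colony diameter measured at 24 h intervals. % inhibition = (control − treatment)/control × 100; three replicates averaged.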

Trichoderma hamatum [2] = assay: Antifungal activity against Trichoderma hamatum assessed as radial growth at 5% after 24 hrs by poison food technique of Flack relative to control; assay type: functional; how it was run: as §1
Trichoderma hamatum [3] = assay: Antifungal activity against Trichoderma hamatum assessed as radial growth at 7% after 72 hrs by poison food technique of Flack relative to control; assay type: functional; how it was run: as §1
Trichoderma hamatum [4] = assay: Antifungal activity against Trichoderma hamatum assessed as radial growth at 3% after 72 hrs by poison food technique of Flack relative to control; assay type: functional
Aspergillus niger [5] = assay: Antifungal activity against Aspergillus niger assessed as radial growth at 1% after 24 hrs by poison food technique of Flack relative to control; assay type: functional
Trichoderma koningii [6] = assay: Antifungal activity against Trichoderma koningii assessed as radial growth at 1% after 24 hrs by poison food technique of Flack relative to control; assay type: functional; how it was run: as §1
Aspergillus niger [7] = assay: Antifungal activity against Aspergillus niger assessed as radial growth at 3% after 24 hrs by poison food technique of Flack relative to control; assay type: functional
Trichoderma hamatum [8] = assay: Antifungal activity against Trichoderma hamatum assessed as radial growth at 3% after 48 hrs by poison food technique of Flack relative to control; assay type: functional
Trichoderma hamatum [9] = assay: Antifungal activity against Trichoderma hamatum assessed as radial growth at 1% after 24 hrs by poison food technique of Flack relative to control; assay type: functional
Trichoderma koningii [10] = assay: Antifungal activity against Trichoderma koningii assessed as radial growth at 5% after 48 hrs by poison food technique of Flack relative to control; assay type: functional; how it was run: as §1
Trichoderma hamatum [11] = assay: Antifungal activity against Trichoderma hamatum assessed as radial growth at 1% after 48 hrs by poison food technique of Flack relative to control; assay type: functional
Aspergillus niger [12] = assay: Antifungal activity against Aspergillus niger assessed as radial growth at 0.5% after 48 hrs by poison food technique of Flack relative to control; assay type: functional
Aspergillus niger [13] = assay: Antifungal activity against Aspergillus niger assessed as radial growth at 3% after 48 hrs by poison food technique of Flack relative to control; assay type: functional
Trichoderma hamatum [14] = assay: Antifungal activity against Trichoderma hamatum assessed as radial growth at 7% after 24 hrs by poison food technique of Flack; assay type: functional, organism-based
How it was run: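 Poisoned-food method: acetone stock mixed into molten sterilized potato dextrose agar to final 0.5, 1, 3, 5 or 7%, poured into 90 mm plates. Plates were inoculated with a 9 mm mycelial disc from a 4-day-old pure culture and incubated at 25 ± 1 °C. Colony diameter (mm) was read every 24 h; mean of three replicates.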

Trichoderma koningii [15] = assay: Antifungal activity against Trichoderma koningii assessed as radial growth at 0.5% after 48 hrs by poison food technique of Flack relative to control; assay type: functional; how it was run: as §1
Aspergillus niger [16] = assay: Antifungal activity against Aspergillus niger assessed as radial growth at 5% after 24 hrs by poison food technique of Flack relative to control; assay type: functional
Trichoderma koningii [17] = assay: Antifungal activity against Trichoderma koningii assessed as radial growth at 3% after 72 hrs by poison food technique of Flack relative to control; assay type: functional; how it was run: as §1
Trichoderma koningii [18] = assay: Antifungal activity against Trichoderma koningii assessed as radial growth at 7% after 24 hrs by poison food technique of Flack relative to control; assay type: functional; how it was run: as §1
Aspergillus niger [19] = assay: Antifungal activity against Aspergillus niger assessed as radial growth at 7% after 48 hrs by poison food technique of Flack relative to control; assay type: functional
Aspergillus niger [20] = assay: Antifungal activity against Aspergillus niger assessed as radial growth at 7% after 24 hrs by poison food technique of Flack relative to control; assay type: functional
Trichoderma koningii [21] = assay: Antifungal activity against Trichoderma koningii assessed as radial growth at 5% after 72 hrs by poison food technique of Flack relative to control; assay type: functional; how it was run: as §1
Trichoderma koningii [22] = assay: Antifungal activity against Trichoderma koningii assessed as radial growth at 0.5% after 24 hrs by poison food technique of Flack relative to control; assay type: functional; how it was run: as §1
Trichoderma koningii [23] = assay: Antifungal activity against Trichoderma koningii assessed as radial growth at 5% after 24 hrs by poison food technique of Flack relative to control; assay type: functional; how it was run: as §1
Aspergillus niger [24] = assay: Antifungal activity against Aspergillus niger assessed as radial growth at 0.5% after 24 hrs by poison food technique of Flack relative to control; assay type: functional
Aspergillus niger [25] = assay: Antifungal activity against Aspergillus niger assessed as radial growth at 7% after 72 hrs by poison food technique of Flack relative to control; assay type: functional
Trichoderma hamatum [26] = assay: Antifungal activity against Trichoderma hamatum; assay type: functional
Trichoderma hamatum [27] = assay: Antifungal activity against Trichoderma hamatum assessed as radial growth at 1% after 72 hrs by poison food technique of Flack relative to control; assay type: functional
Aspergillus niger [28] = assay: Antifungal activity against Aspergillus niger assessed as radial growth at 5% after 72 hrs by poison food technique of Flack relative to control; assay type: functional
Trichoderma koningii [29] = assay: Antifungal activity against Trichoderma koningii assessed as radial growth at 3% after 48 hrs by poison food technique of Flack relative to control; assay type: functional; how it was run: as §1
Trichoderma koningii [30] = assay: Antifungal activity against Trichoderma koningii assessed as radial growth at 1% after 48 hrs by poison food technique of Flack relative to control; assay type: functional; how it was run: as §1
Trichoderma koningii [31] = assay: Antifungal activity against Trichoderma koningii assessed as radial growth at 1% after 72 hrs by poison food technique of Flack relative to control; assay type: functional; how it was run: as §1
Trichoderma hamatum [32] = assay: Antifungal activity against Trichoderma hamatum assessed as radial growth at 0.5% after 72 hrs by poison food technique of Flack relative to control; assay type: functional
Aspergillus niger [33] = assay: Antifungal activity against Aspergillus niger assessed as radial growth at 5% after 48 hrs by poison food technique of Flack relative to control; assay type: functional
Aspergillus niger [34] = assay: Antifungal activity against Aspergillus niger assessed as radial growth at 1% after 48 hrs by poison food technique of Flack relative to control; assay type: functional
Trichoderma hamatum [35] = assay: Antifungal activity against Trichoderma hamatum assessed as radial growth at 0.5% after 48 hrs by poison food technique of Flack relative to control; assay type: functional
Trichoderma koningii [36] = assay: Antifungal activity against Trichoderma koningii assessed as radial growth at 3% after 24 hrs by poison food technique of Flack relative to control; assay type: functional; how it was run: as §1
Aspergillus niger [37] = assay: Antifungal activity against Aspergillus niger assessed as radial growth at 1% after 72 hrs by poison food technique of Flack relative to control; assay type: functional
Trichoderma koningii [38] = assay: Antifungal activity against Trichoderma koningii assessed as radial growth at 0.5% after 72 hrs by poison food technique of Flack relative to control; assay type: functional; how it was run: as §1
Trichoderma hamatum [39] = assay: Antifungal activity against Trichoderma hamatum assessed as radial growth at 7% after 24 hrs by poison food technique of Flack relative to control; assay type: functional; how it was run: as §1
Aspergillus niger [40] = assay: Antifungal activity against Aspergillus niger assessed as radial growth at 0.5% after 72 hrs by poison food technique of Flack relative to control; assay type: functional
Aspergillus niger [41] = assay: Antifungal activity against Aspergillus niger; assay type: functional
Trichoderma hamatum [42] = assay: Antifungal activity against Trichoderma hamatum assessed as radial growth at 5% after 72 hrs by poison food technique of Flack relative to control; assay type: functional; how it was run: as §1
Trichoderma hamatum [43] = assay: Antifungal activity against Trichoderma hamatum assessed as radial growth at 3% after 24 hrs by poison food technique of Flack relative to control; assay type: functional
Trichoderma koningii [44] = assay: Antifungal activity against Trichoderma koningii; assay type: functional
Trichoderma hamatum [45] = assay: Antifungal activity against Trichoderma hamatum assessed as radial growth at 0.5% after 24 hrs by poison food technique of Flack relative to control; assay type: functional

MIC (Trichoderma hamatum [26]): 0.025 µg/mL (≈ 0.0855 µM)
MIC (Aspergillus niger [41]): 0.025 µg/mL (≈ 0.0855 µM)
MIC (Trichoderma koningii [44]): 0.025 µg/mL (≈ 0.0855 µM)
SMILES: CCOC(=O)C1=C(C)NC(=S)NC1c1ccccc1O (stereo not given)
inhibition (INH) (Trichoderma koningii [1]): 91.05%
inhibition (INH) (Trichoderma hamatum [2]): 100%
inhibition (INH) (Trichoderma hamatum [3]): 98.35%
inhibition (INH) (Trichoderma hamatum [4]): 76.44%
inhibition (INH) (Aspergillus niger [5]): 20.12%
inhibition (INH) (Trichoderma koningii [6]): 12.35%
inhibition (INH) (Aspergillus niger [7]): 54.95%
inhibition (INH) (Trichoderma hamatum [8]): 80.94%
inhibition (INH) (Trichoderma hamatum [9]): 49.73%
inhibition (INH) (Trichoderma koningii [10]): 91.4%
inhibition (INH) (Trichoderma hamatum [11]): 51.46%
inhibition (INH) (Aspergillus niger [12]): 0%
inhibition (INH) (Aspergillus niger [13]): 38.16%
Activity (Trichoderma hamatum [14]): Active
inhibition (INH) (Trichoderma koningii [15]): 0%
inhibition (INH) (Aspergillus niger [16]): 62.46%
inhibition (INH) (Trichoderma koningii [17]): 32.71%
inhibition (INH) (Trichoderma koningii [18]): 100%
inhibition (INH) (Aspergillus niger [19]): 61.83%
inhibition (INH) (Aspergillus niger [20]): 62.46%
inhibition (INH) (Trichoderma koningii [21]): 88.33%
inhibition (INH) (Trichoderma koningii [22]): 0%
inhibition (INH) (Trichoderma koningii [23]): 100%
inhibition (INH) (Aspergillus niger [24]): 0%
inhibition (INH) (Aspergillus niger [25]): 36.14%
inhibition (INH) (Trichoderma hamatum [27]): 38.22%
inhibition (INH) (Aspergillus niger [28]): 31.92%
inhibition (INH) (Trichoderma koningii [29]): 4.18%
inhibition (INH) (Trichoderma koningii [30]): 0%
inhibition (INH) (Trichoderma koningii [31]): 14.37%
inhibition (INH) (Trichoderma hamatum [32]): 0%
inhibition (INH) (Aspergillus niger [33]): 50%
inhibition (INH) (Aspergillus niger [34]): 0%
inhibition (INH) (Trichoderma hamatum [35]): 6.18%
inhibition (INH) (Trichoderma koningii [36]): 50.39%
inhibition (INH) (Aspergillus niger [37]): 0%
inhibition (INH) (Trichoderma koningii [38]): 0%
inhibition (INH) (Trichoderma hamatum [39]): 100%
inhibition (INH) (Aspergillus niger [40]): 0%
inhibition (INH) (Trichoderma hamatum [42]): 97.52%
inhibition (INH) (Trichoderma hamatum [43]): 81.13%
inhibition (INH) (Trichoderma hamatum [45]): 26.41%

— ChEMBL document CHEMBL1152173, “Synthesis and in vitro evaluation of the antifungal activities of dihydropyrimidinones” (2008)
